Measurements from ChEMBL document CHEMBL4007439, “Design, Synthesis, and Evaluation of a Novel Series of Oxadiazine Gamma Secretase Modulators for Familial Alzheimer's Disease” (J Med Chem, 2017).
Blank lines part the entries; values can stand above or below the compound they belong to. The source made the active and inactive calls. The calls are words filed in the database; no cut-off is given here.

Legend:
[1] = Modulation of gamma-secretase in human H4 cells expressing human APP751 assessed as inhibition of amyloid beta 42 production incubated overnight by sandwich ELISA; type: cell-based
Summary of the method: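 Aβ42 EC50 in H4 cells overexpressing WT human APP751; each value is the average of n > 2 assays, each run in duplicate.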

Mus musculus [2] = assay: Reduction in amyloid beta 42 levels in mouse brain at 30 mg/kg, po measured at 6 hrs post dose by ELISA; type: functional
Summary of the method: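 Single oral dose of 30 mg/kg; brain (mouse, rat) and rat CSF Aβ42 and Aβ37 measured 6 h post-dose, expressed relative to vehicle; total and free brain drug levels and brain:plasma ratio taken at the same time.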

[3] = Total drug uptake in mouse brain at 90 mg/kg, po measured at 6 hrs post dose; type: ADME, organism-based; conditions: read-out: Drug uptake
Summary of the method: (§1)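 Mice dosed 90 mg/kg; brain Aβ42 lowering, total brain drug concentration and brain:plasma ratio measured 6 hours post-dose.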

[4] = Ratio of drug level in brain to plasma in mouse at 90 mg/kg, po measured at 6 hrs post dose; type: ADME, organism-based; conditions: read-out: BPR; summary of the method: as §1
[5] = Unbound intrinsic clearance in rat hepatocytes; type: ADME, cell-based, Hepatocyte
Mus musculus [6] = assay: Reduction in amyloid beta 42 levels in mouse brain at 90 mg/kg, po measured at 6 hrs post dose by ELISA; type: functional; summary of the method: as §1
[7] = Modulation of gamma-secretase (unknown origin); design: species or system Homo sapiens

- EC50 ([1]; Homo sapiens): 1270 nM
SMILES: COc1nc(C2=NOC[C@H](COc3ccc(F)cc3C)N2)ccc1-c1cnc(C)s1

- EC50 ([1]; Homo sapiens): 113 nM
SMILES: COc1cc(C2=NOC[C@H](COc3ccc(Cl)cc3C(F)(F)F)N2C)ccc1-n1cnc(C)c1
- Activity (Mus musculus [2]): inactive

- concentration at 6 h [3]: 36 µM
- Kp at 6 h [4]: 0.6
- CL free [5]: 255.1 L/h/kg
- EC50 ([1]; Homo sapiens): 15 nM
SMILES: COc1nc(C2=NOC[C@@H]3[C@H](Oc4ccc(Cl)cc4C(F)(F)F)CCCN23)ccc1-n1cnc(C)c1
- inhibition in vivo at 90 mg/kg (Mus musculus [6]): 32%

- EC50 [7]: 35 nM
SMILES: COc1cc(N2CCC(C(=O)N3CCC[C@@H](Oc4ccc(Cl)cc4C(F)(F)F)C3)CC2)ccn1

- EC50 [1]: 307 nM
SMILES: COc1nc(C2=NOCC3CN(c4ccc(Cl)cc4C(F)(F)F)CCN23)ccc1-n1cnc(C)c1 (single isomer, unassigned; (-))
